Measurements: PubChem BioAssay AID463073 (The Scripps Research Institute Molecular Screening Center, 2010)
In all, about 2,000 compounds went through this assay and about 10 (0.5%) were called active. The sample holds actives, similar compounds and a random draw of the others, so the mix is not that of the screen. Unmarked numbers belong to inactive results.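 The calls were made as follows: active = inhibition above 30%; inactive = the rest.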

What follows are molecules tested against Protein-arginine deiminase type-4 (Homo sapiens) (UniProt Q9UM07) (assay: human PAD4 inhibitors, primary screen, biochemical, fluorescence polarization (AID 463073;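 also: 0% = PAD4 with DMSO and 100% = wells lacking PAD4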)). Conditions: recombinant PAD4, RFA probe fluorescence polarization; at 5 µM; hits give high values.
In short: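 system = recombinant PAD4 | amount = PAD4 at 2 µM in dispensed buffer, before additions | incubation = 30 min 25 °C preincubation, 5 h 37 °C labeling | measured by = FP, ex 525 nm, em 598 nm | replication = single well per compound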

Sequence of Protein-arginine deiminase type-4 (Homo sapiens) (Q9UM07 whole entry, looked up): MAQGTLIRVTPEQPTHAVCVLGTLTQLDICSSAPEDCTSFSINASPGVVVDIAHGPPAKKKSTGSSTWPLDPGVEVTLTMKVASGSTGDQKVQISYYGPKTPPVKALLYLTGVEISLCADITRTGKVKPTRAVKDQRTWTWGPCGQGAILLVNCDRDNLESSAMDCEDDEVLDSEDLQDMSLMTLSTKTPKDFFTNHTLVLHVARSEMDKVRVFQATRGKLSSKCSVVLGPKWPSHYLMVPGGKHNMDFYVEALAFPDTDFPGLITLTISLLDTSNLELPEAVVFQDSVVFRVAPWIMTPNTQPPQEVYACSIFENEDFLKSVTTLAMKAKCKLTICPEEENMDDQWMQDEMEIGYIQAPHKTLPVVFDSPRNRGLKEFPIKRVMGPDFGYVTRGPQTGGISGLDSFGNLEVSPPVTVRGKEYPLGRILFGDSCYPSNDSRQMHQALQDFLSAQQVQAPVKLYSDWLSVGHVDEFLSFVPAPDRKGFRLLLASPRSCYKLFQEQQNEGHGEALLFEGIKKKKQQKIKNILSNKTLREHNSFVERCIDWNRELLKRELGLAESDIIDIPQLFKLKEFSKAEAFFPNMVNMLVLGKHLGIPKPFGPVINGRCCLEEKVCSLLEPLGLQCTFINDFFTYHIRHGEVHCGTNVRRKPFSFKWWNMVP

Compound | inhibition
C[C@]12CCC(=O)C=C1CC[C@@H]1[C@@H]2C(=O)C[C@]2(C)C(=O)CC[C@@H]12 | 3.91%
O=C1C(=O)c2ccccc2-c2ccccc21 | 94.3% (active)
CC1CCC[C@H](O)CCCCCc2cc(O)cc(O)c2C(=O)O1 (stereo not given in full) | 2.98%
CC(C)[C@@]1(NC(=O)[C@@H]2C[C@@H]3c4cccc5[nH]cc(c45)C[C@H]3N(C)C2)O[C@@]2(O)[C@@H]3CCCN3C(=O)[C@H](Cc3ccccc3)N2C1=O | 4.69%
O=Cc1cn(Cc2ccc(F)cc2)c2ccccc12 | 0.18%
C[C@H]1CC[C@@]2(C)[C@@H](CC[C@@H]3[C@@H]2CC[C@]2(C)[C@@H](O)CC[C@@H]32)C1 | 5.74%
O=C1C=Cc2ccccc2C1=O | 6.7%
COc1ccc(Cc2nccc3cc(OC)c(OC)cc23)cc1OC | 74.4% (active)
CN1C2CCC1CC(OC(=O)CCN1CCCC1)C2 (stereo not given) | 0.67%
C[C@H]1CCCC(=O)CCC/C=C/c2cc(O)cc(O)c2C(=O)O1 | 0.58%
